Legend:
Brain [1] = experiment: Biodistribution in Sprague-Dawley rat brain at 1.48 to 2.22 MBq, iv measured at 5 mins by gamma counting analysis; type: ADME, organism-based; settings: in vivo
Method in brief: (§1)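 Male Sprague-Dawley rats (250 - 400 g), tail-vein injection of 1.48 - 2.22 MBq radiotracer under 2.5% isoflurane in oxygen; n=4 per time point, euthanized at 5, 30 and 60 min p.i. Brain regions obtained by gross dissection; peripheral tissues collected. Samples weighed, gamma-counted against a diluted-injectate standard; %ID/g calculated.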

Liver [2] = experiment: Biodistribution in Sprague-Dawley rat liver at 1.48 to 2.22 MBq, iv measured at 30 mins by gamma counting analysis; type: ADME, organism-based; settings: in vivo, 0.5 h; method in brief: as §1
Nucleic Acid [3] = experiment: Ratio of drug level in striatum to midbrain region in cynomolgus monkey at 185 to 259 MBq, iv measured at 40 mins by micro PET image analysis; type: ADME, organism-based, Macaca fascicularis, Brain; settings: in vivo
Method in brief: (§2)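 Adult male cynomolgus macaques (~4–6 kg), three independent PET studies per tracer on a microPET Focus 220. Animals fasted 12 h and anesthetized with ketamine (10 mg/kg) plus glycopyrrolate (0.13 mg/kg) i.m. A 10 min positioning transmission scan and a 45 min attenuation transmission scan were run, then a 3 h dynamic emission scan after venous tracer injection. Regional TACs came from ROIs, expressed as SUV (body weight, injected dose).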

Blood [4] = experiment: Biodistribution in Sprague-Dawley rat blood at 1.48 to 2.22 MBq, iv measured at 5 mins by gamma counting analysis; type: ADME, organism-based; settings: in vivo; method in brief: as §1
[5] = Metabolic stability in cynomolgus monkey plasma assessed as compound remaining at 185 to 259 MBq, iv measured at 15 mins by HPLC analysis; type: ADME, organism-based, Macaca fascicularis; settings: read-out: Stability
Method in brief: (§3)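 Arterial blood (~1.5 mL) drawn at 2, 15, 30, 60 and 90 min p.i. into heparinized syringes, then centrifuged to plasma. Plasma deproteinated with 2 parts ice-cold methanol. Extract run on C-18 HPLC, MeCN/0.1 M ammonium formate pH 4.5, 0.9 mL/min, UV 254 nm. 1-min fractions over 16 min were well-counted and decay-corrected; parent percentage taken from recovered activity.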

Nucleic Acid [6] = experiment: Ratio of drug level in striatum to white matter in cynomolgus monkey at 185 to 259 MBq, iv measured at 40 mins by micro PET image analysis; type: ADME, organism-based, Macaca fascicularis; settings: in vivo; method in brief: as §2
Liver [7] = experiment: Biodistribution in Sprague-Dawley rat liver at 1.48 to 2.22 MBq, iv measured at 5 mins by gamma counting analysis; type: ADME, organism-based; settings: in vivo; method in brief: as §1
Rattus norvegicus = experiment: Biodistribution in Sprague-Dawley rat fat tissue at 1.48 to 2.22 MBq, iv measured at 5 mins by gamma counting analysis; type: ADME, organism-based, Adipose tissue; settings: in vivo; method in brief: as §1
Nucleic Acid [8] = experiment: Ratio of drug level in striatum to temporal region in cynomolgus monkey at 185 to 259 MBq, iv measured at 40 mins by micro PET image analysis; type: ADME, organism-based, Macaca fascicularis; settings: in vivo; method in brief: as §2
Brain [9] = experiment: Biodistribution in Sprague-Dawley rat brain at 1.48 to 2.22 MBq, iv measured at 60 mins by gamma counting analysis; type: ADME, organism-based; settings: in vivo, 1 h; method in brief: as §1
Plasma = experiment: Retention time of the compound in cynomolgus monkey plasma at 185 to 259 MBq, iv by HPLC analysis; type: ADME, organism-based, Macaca fascicularis; method in brief: as §3
Nucleic Acid [10] = experiment: Ratio of drug level in striatum to midbrain region in cynomolgus monkey at 185 to 259 MBq, iv measured at 70 mins by micro PET image analysis; type: ADME, organism-based, Macaca fascicularis, Brain; settings: in vivo; method in brief: as §2
Nucleic Acid [11] = experiment: Ratio of drug level in striatum to cerebellum in cynomolgus monkey at 185 to 259 MBq, iv measured at 70 mins by micro PET image analysis; type: ADME, organism-based, Macaca fascicularis; settings: in vivo; method in brief: as §2
Nucleic Acid [12] = experiment: Ratio of drug level in striatum to cerebellum in cynomolgus monkey at 185 to 259 MBq, iv measured at 40 mins by micro PET image analysis; type: ADME, organism-based, Macaca fascicularis; settings: in vivo; method in brief: as §2
Nucleic Acid [13] = experiment: Ratio of drug level in striatum to occipital in cynomolgus monkey at 185 to 259 MBq, iv measured at 70 mins by micro PET image analysis; type: ADME, organism-based, Macaca fascicularis; settings: in vivo; method in brief: as §2
Nucleic Acid [14] = experiment: Ratio of drug level in striatum to white matter in cynomolgus monkey at 185 to 259 MBq, iv measured at 70 mins by micro PET image analysis; type: ADME, organism-based, Macaca fascicularis; settings: in vivo; method in brief: as §2
Liver [15] = experiment: Biodistribution in Sprague-Dawley rat liver at 1.48 to 2.22 MBq, iv measured at 60 mins by gamma counting analysis; type: ADME, organism-based; settings: in vivo, 1 h; method in brief: as §1
Nucleic Acid [16] = experiment: Ratio of drug level in striatum to hippocampus in cynomolgus monkey at 185 to 259 MBq, iv measured at 40 mins by micro PET image analysis; type: ADME, organism-based, Macaca fascicularis; settings: in vivo; method in brief: as §2
Putamen = experiment: Drug uptake in cynomolgus monkey putamen at 185 to 259 MBq, iv measured over 180 mins by micro PET image analysis; type: ADME, organism-based, Macaca fascicularis; settings: in vivo, 3 h
Method in brief: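 Adult male cynomolgus macaques (~4–6 kg), three studies per tracer, fasted 12 h. Induction with ketamine 10 mg/kg plus glycopyrrolate 0.13 mg/kg i.m. Transmission scans of 10 min for positioning and 45 min for attenuation correction, then a 3 h dynamic microPET emission scan after venous injection of 185 - 259 MBq. ROI time-activity curves expressed as SUV (body weight and injected dose).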

Bone [17] = experiment: Biodistribution in Sprague-Dawley rat bone at 1.48 to 2.22 MBq, iv measured at 30 mins by gamma counting analysis; type: ADME, organism-based, Bone element; settings: in vivo, 0.5 h; method in brief: as §1
[18] = Ratio of drug level in striatum to cerebellum in Sprague-Dawley rat at 1.48 to 2.22 MBq, iv measured at 5 to 30 mins by gamma counting analysis; type: ADME, organism-based; settings: in vivo
Method in brief: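 Striatum, cerebellum and cortex obtained by gross dissection from Sprague-Dawley rats (250 - 400 g, n=4 per time point) after tail-vein injection of 1.48 - 2.22 MBq under isoflurane anesthesia. Tissues weighed and gamma-counted with an injectate standard to give %ID/g; ratios taken from striatal versus non-target uptake.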

Bone [19] = experiment: Biodistribution in Sprague-Dawley rat bone at 1.48 to 2.22 MBq, iv measured at 60 mins by gamma counting analysis; type: ADME, organism-based, Bone element; settings: in vivo, 1 h; method in brief: as §1
Striatum = experiment: Biodistribution in Sprague-Dawley rat striatum at 1.48 to 2.22 MBq, iv measured at 30 mins by gamma counting analysis; type: ADME, organism-based; settings: in vivo, 0.5 h; method in brief: as §1
Nucleic Acid [20] = experiment: Ratio of drug level in striatum to frontal in cynomolgus monkey at 185 to 259 MBq, iv measured at 70 mins by micro PET image analysis; type: ADME, organism-based, Macaca fascicularis; settings: in vivo; method in brief: as §2
Muscle tissue = experiment: Biodistribution in Sprague-Dawley rat muscle at 1.48 to 2.22 MBq, iv measured at 60 mins by gamma counting analysis; type: ADME, organism-based; settings: in vivo, 1 h; method in brief: as §1
Blood [21] = experiment: Biodistribution in Sprague-Dawley rat blood at 1.48 to 2.22 MBq, iv measured at 30 mins by gamma counting analysis; type: ADME, organism-based; settings: in vivo, 0.5 h; method in brief: as §1
Blood [22] = experiment: Biodistribution in Sprague-Dawley rat blood at 1.48 to 2.22 MBq, iv measured at 60 mins by gamma counting analysis; type: ADME, organism-based; settings: in vivo, 1 h; method in brief: as §1
Nucleic Acid [23] = experiment: Ratio of drug level in striatum to frontal in cynomolgus monkey at 185 to 259 MBq, iv measured at 40 mins by micro PET image analysis; type: ADME, organism-based, Macaca fascicularis; settings: in vivo; method in brief: as §2
[24] = Metabolic stability in cynomolgus monkey plasma assessed as compound remaining at 185 to 259 MBq, iv measured at 2 mins by HPLC analysis; type: ADME, organism-based, Macaca fascicularis; settings: read-out: Stability; method in brief: as §3
[25] = Metabolic stability in cynomolgus monkey plasma assessed as compound remaining at 185 to 259 MBq, iv measured at 30 mins by HPLC analysis; type: ADME, organism-based, Macaca fascicularis; settings: read-out: Stability; method in brief: as §3

## Cn1cc(-c2ccncc2)c(-c2ccc(OCc3nc4ccccc4cc3OCC[18F])cc2)n1
Brain [1]
  Drug uptake: 0.092 % ID/g
Liver [2]
  Drug uptake: 3.17 % ID/g
Nucleic Acid [3]
  Ratio: > 3
Blood [4]
  Drug uptake: 0.343 % ID/g
[5]
  remaining at 0.25 h: 90%
Nucleic Acid [6]
  Ratio: > 3
Liver [7]
  Drug uptake: 4.24 % ID/g
Rattus norvegicus
  Drug uptake: 0.119 % ID/g
Nucleic Acid [8]
  Ratio: > 3
Brain [9]
  Drug uptake: 0.149 % ID/g
Plasma
  Retention_time: 10.5 min
Nucleic Acid [10]
  Ratio: > 5
Nucleic Acid [11]
  Ratio: > 5
Nucleic Acid [12]
  Ratio: > 3
Nucleic Acid [13]
  Ratio: > 5
Nucleic Acid [14]
  Ratio: > 5
Liver [15]
  Drug uptake: 1.8 % ID/g
Nucleic Acid [16]
  Ratio: > 3
Putamen
  Drug uptake: Active
Bone [17]
  Drug uptake: 0.144 % ID/g
[18]
  Ratio: > 2
Bone [19]
  Drug uptake: 0.224 % ID/g
Striatum
  Drug uptake: Active
Nucleic Acid [20]
  Ratio: > 5
Muscle tissue
  Drug uptake: 0.134 % ID/g
Blood [21]
  Drug uptake: 0.306 % ID/g
Blood [22]
  Drug uptake: 0.287 % ID/g
Nucleic Acid [23]
  Ratio: > 3
[24]
  remaining at 2 min: 99%
[25]
  remaining at 0.5 h: 73%

Reference: ChEMBL document CHEMBL3627597, “Synthesis of Fluorine-Containing Phosphodiesterase 10A (PDE10A) Inhibitors and the In Vivo Evaluation of F-18 Labeled PDE10A PET Tracers in Rodent and Nonhuman Primate” (J Med Chem, 2015)
